Publication PMC10407628 (Computational and Structural Biotechnology Journal, 2023)
Ends that are not written are not given here. Peptide text beside a SMILES is read from it. * marks the point of attachment. FITC = O=C1OC2(c3ccc(O)cc3Oc3cc(O)ccc32)c2ccc(NC(=S)*)cc21

Columns and labels:
Mcl-1 (Mcl-1ΔN170ΔC23) = Mcl-1 (Mcl-1ΔN170ΔC23) (Homo sapiens, UniProt Q07820); experiment: Fluorescence polarization assay; format: binding
Summary of the method: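 Human Mcl-1ΔN170ΔC23 was expressed His-SUMO-tagged in E. coli Rosetta BL21(DE3), Ni-purified, ULP1-cleaved, then SEC-purified. Protein was serially diluted in 20 mM Tris pH 8.0, 50 mM NaCl with FITC-labelled BH3 peptide (10 nM), shaken 1 min, and incubated 10 min at room temperature in the dark. Polarization (mP) was read in at least three replicates, and Kd was obtained by sigmoidal dose-response nonlinear regression.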

FITC-Bim BH3 = experiment: fluorescence polarisation
FITC-Bmf BH3 = experiment: fluorescence polarisation
Bcl-2ΔC32ΔLoop = target: T1, Bcl-2ΔC32ΔLoop (human, UniProt P10415;Q07817); experiment: crystal structure
T1 chain: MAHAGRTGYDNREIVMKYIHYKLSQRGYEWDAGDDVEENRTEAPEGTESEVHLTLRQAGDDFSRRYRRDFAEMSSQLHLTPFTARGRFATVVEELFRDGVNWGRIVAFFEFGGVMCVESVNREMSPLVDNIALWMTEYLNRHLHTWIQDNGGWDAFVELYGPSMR

Bcl-xLΔC25ΔLoop = Bcl-xLΔC25ΔLoop (human, UniProt Q07817-1 1-208, removes the unstructured loop between residues 46–82); experiment: crystal structure
R146A Bcl-2 = R146A Bcl-2 (human, UniProt P10415 1-207, R146A); experiment: fluorescence polarisation
R146A Bcl-2, sequence (P10415 1-207 R146A): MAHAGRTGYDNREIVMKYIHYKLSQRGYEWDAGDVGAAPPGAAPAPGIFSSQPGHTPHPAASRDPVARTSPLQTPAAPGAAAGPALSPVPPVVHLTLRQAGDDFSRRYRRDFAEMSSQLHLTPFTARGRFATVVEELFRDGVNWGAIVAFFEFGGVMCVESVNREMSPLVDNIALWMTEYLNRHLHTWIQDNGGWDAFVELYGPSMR

R139A Bcl-xL = R139A Bcl-xL (human, UniProt Q07817-1 1-208, R139A); experiment: fluorescence polarisation
Bcl-2ΔC32 = Bcl-2ΔC32 (human, UniProt P10415 1-207); experiment: fluorescence polarisation
Bcl-xLΔC25 = Bcl-xLΔC25 (human, UniProt Q07817-1 1-208); experiment: fluorescence polarisation

Mcl-1 (Mcl-1ΔN170ΔC23), sequence (Q07820 171-327 limits assumed, stated change not applied): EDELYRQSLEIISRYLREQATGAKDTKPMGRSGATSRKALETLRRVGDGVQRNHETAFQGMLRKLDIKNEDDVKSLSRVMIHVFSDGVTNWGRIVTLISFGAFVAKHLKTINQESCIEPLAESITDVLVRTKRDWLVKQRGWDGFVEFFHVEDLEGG

Question: With `CC[C@H](C)[C@H](NC(=O)[C@H](CS)NC(=O)[C@H](CCC(N)=O)NC(=O)[C@H](CC(C)C)NC(=O)[C@H](CCCCN)NC(=O)[C@H](CCCNC(=N)N)NC(=O)[C@H](C)NC(=O)[C@@H](NC(=O)[C@H](CCC(N)=O)NC(=O)[C@@H](NC(=O)[C@H](CCC(=O)O)NC(=O)[C@H](C)NC(=O)[C@H](CCC(N)=O)NC(=O)[C@H](Cc1c[nH]cn1)NC(=S)Nc1ccc2c(c1)C(=O)OC21c2ccc(O)cc2Oc2cc(O)ccc21)C(C)C)[C@@H](C)CC)C(=O)N[C@@H](C)C(=O)N[C@@H](CC(=O)O)C(=O)N[C@@H](CCC(N)=O)C(=O)N[C@@H](Cc1ccccc1)C(=O)N[C@@H](Cc1c[nH]cn1)C(=O)N[C@@H](CCCNC(=N)N)C(=O)N[C@@H](CC(C)C)C(=O)N[C@@H](Cc1c[nH]cn1)C(=O)N[C@H](C(=O)N[C@@H](CCC(N)=O)C(=O)N[C@@H](CCC(N)=O)C(=O)O)C(C)C` [FITC-Bmf BH3] ({FITC}-HQAEVQIARKLQCIADQFHRLHVQQ-OH) as the molecule, how does the Kd (Mcl-1 (Mcl-1ΔN170ΔC23)) read?
Answer: 185 nM

Question: What does the source list for “Mcl-1ΔN170ΔC23 (from UniProt Q07820 171-327) (domain or fragment)”?
Answer: Kd (FITC-Bim BH3): 5.8 nM; Kd (FITC-Bmf BH3): 185 nM

Question: With “Mcl-1 with Ala-227 substituted by Asp (from UniProt Q07820 171-327) (domain or fragment)” as the molecule, how does the Kd (FITC-Bmf BH3) read?
Answer: 49 nM

Question: Does EVQIARKLQCIADQFHRLHVQ [21-mer Bmf BH3 peptide] bind (Bcl-2ΔC32ΔLoop)?
Answer: binds

Question: Does HQAEVQIARKLQCIADQFHRLHVQQ [25-mer Bmf BH3 peptide] bind (Bcl-xLΔC25ΔLoop)?
Answer: binds

Question: How did the Kd (R146A Bcl-2) turn out when {FITC}-HQAEVQIARKLQCIADQFHRLHVQQ [FITC-Bmf BH3] was run?
Answer: 623 nM

Question: What about the Kd (R139A Bcl-xL) of the same molecule?
Answer: 1240 nM

Question: What about the Kd (Bcl-2ΔC32) of the same molecule?
Answer: 5.2 ± 0.3 nM

Question: And the Kd (Bcl-xLΔC25)?
Answer: 5.1 ± 0.4 nM
